{
  "source": "ChEMBL document CHEMBL2176883",
  "about": "“Aminopiperidine sulfonamide Cav2.2 channel inhibitors for the treatment of chronic pain” (J Med Chem, 2012)",
  "key": {"Cav1.2": {"target": "Cav1.2 (Homo sapiens, UniProt Q13936)", "sequence (Q13936 whole entry)": "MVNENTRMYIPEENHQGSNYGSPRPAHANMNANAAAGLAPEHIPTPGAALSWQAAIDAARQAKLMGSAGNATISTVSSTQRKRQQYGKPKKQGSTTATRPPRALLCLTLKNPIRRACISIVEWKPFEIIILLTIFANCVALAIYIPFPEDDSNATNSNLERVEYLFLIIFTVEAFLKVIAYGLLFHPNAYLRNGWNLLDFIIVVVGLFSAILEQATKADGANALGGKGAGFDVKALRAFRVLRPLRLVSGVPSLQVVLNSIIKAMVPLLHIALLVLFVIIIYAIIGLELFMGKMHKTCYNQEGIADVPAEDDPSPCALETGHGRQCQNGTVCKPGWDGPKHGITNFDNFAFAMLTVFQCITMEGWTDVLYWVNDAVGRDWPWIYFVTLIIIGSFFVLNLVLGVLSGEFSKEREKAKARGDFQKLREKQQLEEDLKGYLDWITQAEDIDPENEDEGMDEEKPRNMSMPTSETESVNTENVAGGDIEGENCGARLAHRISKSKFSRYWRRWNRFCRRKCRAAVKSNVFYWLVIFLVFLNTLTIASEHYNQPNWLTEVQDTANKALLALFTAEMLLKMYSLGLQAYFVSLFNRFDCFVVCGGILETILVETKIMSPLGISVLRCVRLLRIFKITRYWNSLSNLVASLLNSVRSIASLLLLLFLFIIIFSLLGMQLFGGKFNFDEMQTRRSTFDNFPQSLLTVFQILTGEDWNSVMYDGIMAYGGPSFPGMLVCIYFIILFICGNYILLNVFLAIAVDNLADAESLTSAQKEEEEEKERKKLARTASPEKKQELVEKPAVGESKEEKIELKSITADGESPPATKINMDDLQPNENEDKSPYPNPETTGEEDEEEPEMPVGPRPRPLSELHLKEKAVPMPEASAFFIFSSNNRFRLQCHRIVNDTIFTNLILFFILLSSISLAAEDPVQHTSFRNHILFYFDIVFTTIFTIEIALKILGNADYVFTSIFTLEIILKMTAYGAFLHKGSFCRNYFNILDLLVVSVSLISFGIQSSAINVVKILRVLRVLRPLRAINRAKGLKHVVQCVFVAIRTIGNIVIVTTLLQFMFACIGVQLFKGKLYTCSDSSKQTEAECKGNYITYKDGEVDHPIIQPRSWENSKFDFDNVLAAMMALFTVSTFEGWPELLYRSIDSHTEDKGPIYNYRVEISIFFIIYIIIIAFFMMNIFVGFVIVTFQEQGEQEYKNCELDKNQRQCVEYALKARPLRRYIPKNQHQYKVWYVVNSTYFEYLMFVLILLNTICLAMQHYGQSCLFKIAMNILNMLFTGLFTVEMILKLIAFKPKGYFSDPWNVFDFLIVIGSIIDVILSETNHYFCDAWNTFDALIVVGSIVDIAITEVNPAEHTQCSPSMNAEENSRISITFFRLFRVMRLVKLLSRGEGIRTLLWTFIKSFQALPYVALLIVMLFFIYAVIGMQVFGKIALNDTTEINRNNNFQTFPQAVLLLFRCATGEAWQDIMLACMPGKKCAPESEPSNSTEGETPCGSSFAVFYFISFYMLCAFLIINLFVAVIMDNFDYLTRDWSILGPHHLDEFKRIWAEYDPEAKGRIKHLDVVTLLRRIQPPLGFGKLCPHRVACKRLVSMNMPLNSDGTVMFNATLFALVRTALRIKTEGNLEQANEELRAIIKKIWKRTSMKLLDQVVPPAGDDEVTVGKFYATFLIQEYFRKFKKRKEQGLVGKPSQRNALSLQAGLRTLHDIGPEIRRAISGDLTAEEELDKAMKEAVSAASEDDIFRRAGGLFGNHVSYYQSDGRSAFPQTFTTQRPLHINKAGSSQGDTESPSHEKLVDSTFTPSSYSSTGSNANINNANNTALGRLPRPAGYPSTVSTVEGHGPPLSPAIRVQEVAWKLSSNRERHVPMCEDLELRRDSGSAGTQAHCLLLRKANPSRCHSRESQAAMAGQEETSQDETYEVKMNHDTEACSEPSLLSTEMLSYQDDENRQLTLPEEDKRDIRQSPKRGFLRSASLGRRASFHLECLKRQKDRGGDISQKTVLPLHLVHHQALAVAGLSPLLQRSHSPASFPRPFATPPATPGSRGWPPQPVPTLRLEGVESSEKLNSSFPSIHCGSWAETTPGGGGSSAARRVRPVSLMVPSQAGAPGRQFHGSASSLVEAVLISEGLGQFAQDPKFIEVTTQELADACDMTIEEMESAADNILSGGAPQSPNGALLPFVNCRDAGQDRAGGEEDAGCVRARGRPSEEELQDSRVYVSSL", "experiment": "Inhibition of Cav1.2 assessed as inhibition of calcium flux at 1 uM by cell based FLIPR assay", "outline": "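Cav1.2 counterscreen using a related calcium-influx FLIPR assay, run as % inhibition at single concentrations or as a titration.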"}, "[1]": {"experiment": "Oral bioavailability in rat at 3 mg/kg", "format": "ADME, organism-based", "settings": "in vivo; call rule not given here", "outline": "(§1)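 Rat pharmacokinetics from iv and po arms: 0.6 mg/kg iv with 1.8 mg/kg po, or 1 mg/kg iv with 3 mg/kg po. AUC was normalized to po dose (μM·h·kg/mg). Clearance (mL/min/kg) and half-life come from the iv arm, and F% is oral bioavailability.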"}, "[2]": {"experiment": "Plasma concentration in rat SNL neuropathic pain model at 10 mg/kg, po after 3 hrs", "format": "ADME, organism-based", "set-up": "dose 10 mg/kg, route oral", "outline": "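Rats with spinal nerve ligation; separate SNL-treated rats given single oral 10 mg/kg dose; plasma exposure measured 3 h postdose.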"}, "Rattus norvegicus [3]": {"test_system": "Rattus norvegicus", "experiment": "Analgesic activity in rat SNL neuropathic pain model assessed as reversal of mechanical allodynia at 10 mg/kg, po after 1 hr", "format": "functional"}, "[4]": {"experiment": "Fraction unbound in human plasma", "format": "ADME, cell-free"}, "Canis familiaris [5]": {"test_system": "Canis familiaris", "experiment": "Cardiotoxicity in vagotomized dog assessed as PR interval at 1 to 10 mg/kg, iv up to 90 mins", "format": "toxicity, organism-based, Canis lupus familiaris", "set-up": "dose 1-10 mg/kg, route intravenous", "settings": "in vivo, 1.5 h", "outline": "(§2)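 Anesthetized, vagotomized dogs received an intravenous infusion in sequential rising cumulative doses of 1, 3 and 10 mg/kg. MAP, HR, QRS, PR and QTc were monitored, with plasma exposure sampled at the indicated time points (n = 3).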"}, "[6]": {"experiment": "Fraction unbound in rat plasma", "format": "ADME, cell-free"}, "Mus musculus [7]": {"test_system": "Mus musculus", "experiment": "Antinociceptive activity in Cav2.2 deficient mouse SNL neuropathic pain model assessed as reversal of mechanical allodynia at 30 mg/kg, po after 2 hrs", "format": "functional", "outline": "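Cav2.2+/+ and Cav2.2−/− mice underwent spinal nerve ligation, then got a single 30 mg/kg oral dose. Mechanical allodynia was scored 2 h postdose.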"}, "[8]": {"target": "T1, Voltage-dependent N-type calcium channel subunit alpha-1B (Homo sapiens, UniProt Q00975)", "experiment": "Inhibition of human Cav2.2 expressed CBK cells assessed as inhibition of channel current at <1 uM at holding membrane potential -40 mV by conventional patch clamp electrophysiology assay", "outline": "(§3)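 Cav2.2 current block was measured at a depolarized (−40 mV) or hyperpolarized (−90 mV) potential. At −40 mV, n = 2, 3, 4 and 1 at 0.3, 1, 3 and 10 μM. At −90 mV, n = 4 and 6 at 3 and 10 μM. Values are mean ± SEM.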"}, "Canis familiaris [9]": {"test_system": "Canis familiaris", "experiment": "Cardiotoxicity in vagotomized dog assessed as QRS interval at 1 to 10 mg/kg, iv up to 90 mins", "format": "toxicity, organism-based, Canis lupus familiaris", "set-up": "dose 1-10 mg/kg, route intravenous", "settings": "in vivo, 1.5 h", "outline": "as §2"}, "[10]": {"target": "T1, Voltage-dependent N-type calcium channel subunit alpha-1B", "experiment": "Inhibition of Cav2.2 expressed HEK293 cells assessed as inhibition of calcium flux by FLIPR assay in presence of 30 mM of potassium", "format": "cell-based", "outline": "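Calcium influx was read with a calcium-sensitive dye on FLIPR Tetra in CBK cells expressing α1B-1, α2-δ and β3a with Kir2.3. Cells were preincubated with compound in 30 mM K+, then channels were opened by 1:1 addition of 140 mM K+ solution. Compounds were screened at 1 μM, then titrated over 10 points (0.001–30 μM) in quadruplicate, mean ± SD. Values are averages of n ≥ 3.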"}, "Rattus norvegicus [11]": {"test_system": "Rattus norvegicus", "experiment": "Analgesic activity in rat SNL neuropathic pain model assessed as reversal of mechanical allodynia at 30 mg/kg, po after 1 hr", "format": "functional"}, "Rattus norvegicus [12]": {"test_system": "Rattus norvegicus", "experiment": "Analgesic activity in po dosed rat SNL neuropathic pain model assessed as reversal of mechanical allodynia after 1 to 24 hrs", "format": "functional, organism-based"}, "[13]": {"target": "T1, Voltage-dependent N-type calcium channel subunit alpha-1B", "experiment": "Inhibition of human Cav2.2 expressed CBK cells assessed as inhibition of channel current at 3 uM at holding membrane potential -40 mV by conventional patch clamp electrophysiology assay", "outline": "as §3"}, "Mus musculus [14]": {"test_system": "Mus musculus", "experiment": "Antinociceptive activity in Cav2.2 deficient mouse assessed as reversal of complete Freund's adjuvant-induced pain at 30 mg/kg, po after 2 hrs", "format": "functional"}, "Blood": {"test_system": "Blood", "experiment": "Drug metabolism in Sprague-Dawley rat assessed as 3-trifluoromethylbenzenesulfonamide level in blood at 10 mg/kg, po after 8 hrs", "format": "ADME, organism-based", "set-up": "dose 10 mg/kg, route oral", "settings": "in vivo", "outline": "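Male Sprague-Dawley rats were given a 10 mg/kg oral dose. Parent and metabolite concentrations were measured in whole blood and brain over time, including 8 h postdose.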"}, "[15]": {"experiment": "Plasma concentration in vagotomized dog at 1 mg/kg, iv after 30 mins", "format": "ADME, organism-based, Canis lupus familiaris", "set-up": "dose 1 mg/kg, route intravenous", "outline": "(§4)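 Anesthetized, vagotomized dogs; intravenous infusion in sequential rising doses of 1, 3 and 10 mg/kg (cumulative); plasma exposure sampled at indicated time points, n = 3.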"}, "[16]": {"experiment": "Half life in rat at 3 mg/kg, po and 1 mg/kg, iv", "format": "ADME, organism-based", "settings": "in vivo", "outline": "as §1"}, "Rattus norvegicus [17]": {"test_system": "Rattus norvegicus", "experiment": "Antinociceptive activity in rat assessed as reversal of complete Freund's adjuvant-induced pain at 30 mg/kg, po after 3 hrs", "format": "functional", "outline": "(§5)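 In the rat CFA inflammatory pain model, compound was given orally at 30 mg/kg and allodynia was read at 1 and 3 h postdose. Average % reversal = (postdose − predose)/(preinjury − predose) for each rat, n = 6. Plasma exposure at 3 h was measured in satellite rats (n = 2).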"}, "Rattus norvegicus [18]": {"test_system": "Rattus norvegicus", "experiment": "Antinociceptive activity in po dosed rat assessed as reversal of complete Freund's adjuvant-induced pain after 3 hrs", "format": "functional, organism-based", "outline": "as §5"}, "Rattus norvegicus [19]": {"test_system": "Rattus norvegicus", "experiment": "Dose normalized AUC in rat at 3 mg/kg, po and 1 mg/kg, iv", "format": "ADME, organism-based", "settings": "in vivo", "outline": "as §1"}, "[20]": {"experiment": "Plasma concentration in rat complete Freund's adjuvant-induced pain model at 10 mg/kg, po after 3 hrs", "format": "ADME, organism-based", "set-up": "dose 10 mg/kg, route oral", "outline": "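Separate CFA-treated rats given single oral 10 mg/kg dose; plasma exposure measured 3 h after dosing.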"}, "Rattus norvegicus [21]": {"test_system": "Rattus norvegicus", "experiment": "Antinociceptive activity in rat assessed as reversal of complete Freund's adjuvant-induced pain at 30 mg/kg, po after 1 hr", "format": "functional", "outline": "as §5"}, "[22]": {"experiment": "Plasma concentration in vagotomized dog at 3 mg/kg, iv after 60 mins", "format": "ADME, organism-based, Canis lupus familiaris", "set-up": "dose 3 mg/kg, route intravenous", "outline": "as §4"}, "[23]": {"experiment": "Metabolic stability in rat liver microsomes assessed as compound remaining at 1 uM after 1 hr", "format": "ADME, Microsome", "settings": "read-out: Stability", "outline": "(§6)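 Compound at 1 μM was incubated with human or rat liver microsomes (1 mg/mL) for 1 h, and the percentage of parent remaining was determined.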"}, "[24]": {"target": "T1, Voltage-dependent N-type calcium channel subunit alpha-1B", "experiment": "Inhibition of human Cav2.2 expressed CBK cells assessed as inhibition of channel current at 10 uM at holding membrane potential -90 mV by conventional patch clamp electrophysiology assay", "outline": "as §3"}, "Liver microsomes [25]": {"test_system": "Liver microsomes", "experiment": "Drug metabolism in rat liver microsomes assessed as assessed as 3-trifluoromethylbenzenesulfonamide level level", "format": "ADME, Microsome"}, "[26]": {"experiment": "Metabolic stability in human liver microsomes assessed as compound remaining at 1 uM after 1 hr", "format": "ADME, Microsome", "settings": "read-out: Stability", "outline": "as §6"}, "Liver microsomes [27]": {"test_system": "Liver microsomes", "experiment": "Drug metabolism in human liver microsomes assessed as assessed as 3-trifluoromethylbenzenesulfonamide level level", "format": "ADME, Microsome"}},
  "data": [
    {"compound": "CS(=O)(=O)c1ccc(F)cc1C(=O)N1CCC(N(C2CC2)S(=O)(=O)c2cccc(C(F)(F)F)c2)CC1", "values": [
      {"measurement": "inhibition at 1 µM", "setting": "Cav1.2", "value": 18, "unit": "%"},
      {"measurement": "bioavailability", "setting": "[1]", "value": 99, "unit": "%"},
      {"measurement": "concentration at 3 h", "setting": "[2]", "value": 1260, "unit": "nM"},
      {"measurement": "Activity", "setting": "Rattus norvegicus [3]", "value": 45, "unit": "%"},
      {"measurement": "fraction unbound", "setting": "[4]", "value": 0.014},
      {"measurement": "Activity", "setting": "Canis familiaris [5]", "value": "Non-toxic"},
      {"measurement": "fraction unbound", "setting": "[6]", "value": 0.02},
      {"measurement": "Activity", "setting": "Mus musculus [7]", "value": 9, "unit": "%"},
      {"measurement": "inhibition", "setting": "[8]", "value": "> 50", "unit": "%"},
      {"measurement": "Activity", "setting": "Canis familiaris [9]", "value": "Non-toxic"},
      {"measurement": "IC50", "setting": "[10]", "value": 560, "unit": "nM"},
      {"measurement": "Activity", "setting": "Rattus norvegicus [11]", "value": 65, "unit": "%"},
      {"measurement": "Activity", "setting": "Rattus norvegicus [12]", "value": "Dose-dependent effect"},
      {"measurement": "inhibition", "setting": "[13]", "value": 84, "unit": "%"},
      {"measurement": "Activity", "setting": "Mus musculus [14]", "value": 4, "unit": "%"},
      {"measurement": "Drug metabolism", "setting": "Blood", "value": 6.1, "unit": "µM"},
      {"measurement": "concentration at 0.5 h", "setting": "[15]", "value": 1960, "unit": "nM"},
      {"measurement": "half-life", "setting": "[16]", "value": 1.3, "unit": "h"},
      {"measurement": "Activity", "setting": "Rattus norvegicus [17]", "value": 57, "unit": "%"},
      {"measurement": "Activity", "setting": "Rattus norvegicus [18]", "value": "Dose-dependent effect"},
      {"measurement": "AUC/dose", "setting": "Rattus norvegicus [19]", "value": 0.86, "unit": "µM·kg·h/mg"},
      {"measurement": "concentration at 3 h", "setting": "[20]", "value": 1660, "unit": "nM"},
      {"measurement": "Activity", "setting": "Rattus norvegicus [21]", "value": 66, "unit": "%"},
      {"measurement": "concentration at 1 h", "setting": "[22]", "value": 5790, "unit": "nM"},
      {"measurement": "remaining at 1 h, 1 µM", "setting": "[23]", "value": 40, "unit": "%"},
      {"measurement": "inhibition", "setting": "[24]", "value": 43, "unit": "%"},
      {"measurement": "Drug metabolism", "setting": "Liver microsomes [25]", "value": "Active"},
      {"measurement": "remaining at 1 h, 1 µM", "setting": "[26]", "value": 30, "unit": "%"},
      {"measurement": "Drug metabolism", "setting": "Liver microsomes [27]", "value": "Active"}
    ]}
  ]
}
